Measurements: ChEMBL document CHEMBL3232963, “Discovery of a potent and selective α3β4 nicotinic acetylcholine receptor antagonist from an α-conotoxin synthetic combinatorial library” (J Med Chem, 2014)
Numbered stars: 1 amine (or outer) side, 2 acyl side, 3 side chain; on linkers, the order of the positions; unused ones are H or OH. Bridge positions count the residues as written; N and C are the ends. Square brackets hold non-standard residues; d marks the D form. Peptide text beside a SMILES is read from it. X1 = O=C([C@H](CC1C=Nc2ccccc21)N[*:1])[*:2]; Nle = CCCC[C@H](N)C(=O)O; Nva = CCC[C@H](N)C(=O)O; Abu = CC[C@H](N)C(=O)O

The compounds below were run against Neuronal acetylcholine receptor; alpha3/beta4 (Rattus norvegicus) (UniProt P04757+P12392) (assay: Antagonist activity at rat alpha3beta4 nAChR expressed in HEK293 cells assessed as inhibition of epibatadine-induced effect at 10 uM after 30 mins by fluorescent membrane potential assay relative to mecamylamine).
Format: cell-based
Summary of the method: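 Rat α3β4 nAChR stably expressed in HEK293 cells; crude, SPE-desalted individual peptides tested at 10 μM in HBSS with membrane potential blue dye, 30 min at 37 °C. Fluorescence change read after epibatidine (0.1 μM). Percent inhibition set against 10 μM mecamylamine taken as 100%.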

First: CCC[C@@H]1NC(=O)[C@H](Cc2c[nH]c3ccccc23)NC(=O)[C@H]([C@H](C)CC)NC(=O)[C@@H]2CSSC[C@H](NC(=O)CN)C(=O)N[C@@H](CSSC[C@@H](C(=O)O)NC(=O)[C@H](Cc3ccc(O)cc3)NC1=O)C(=O)N[C@@H](CO)C(=O)N[C@@H](Cc1cnc[nH]1)C(=O)N1CCC[C@H]1C(=O)N[C@@H](CC)C(=O)N2
Second: CCCC[C@@H]1NC(=O)[C@H](Cc2c[nH]c3ccccc23)NC(=O)[C@H]([C@H](C)CC)NC(=O)[C@@H]2CSSC[C@H](NC(=O)CN)C(=O)N[C@@H](CSSC[C@@H](C(=O)O)NC(=O)[C@H](Cc3ccc(O)cc3)NC1=O)C(=O)N[C@@H](CO)C(=O)N[C@@H](Cc1cnc[nH]1)C(=O)N1CCC[C@H]1C(=O)N[C@@H](CC)C(=O)N2
The inhibition of the first is lower: 47.5% for the first, 55.7% for the second.

Going from `CCCC[C@@H]1NC(=O)[C@H](CC)NC(=O)[C@H]([C@H](C)CC)NC(=O)[C@@H]2CSSC[C@H](NC(=O)CN)C(=O)N[C@@H](CSSC[C@@H](C(=O)O)NC(=O)[C@H](Cc3ccc(O)cc3)NC1=O)C(=O)N[C@@H](CO)C(=O)N[C@@H](CCCC)C(=O)N1CCC[C@H]1C(=O)N[C@@H](CC)C(=O)N2` to `CCCC[C@@H]1NC(=O)[C@H](CC)NC(=O)[C@H]([C@H](C)CC)NC(=O)[C@@H]2CSSC[C@H](NC(=O)CN)C(=O)N[C@@H](CSSC[C@@H](C(=O)O)NC(=O)[C@@H]3CCCN3C1=O)C(=O)N[C@@H](CO)C(=O)N[C@@H](CCCC)C(=O)N1CCC[C@H]1C(=O)N[C@@H](CC)C(=O)N2`, the inhibition falls from 72.6% to 42.9%.

Compared with `CCCC[C@@H]1NC(=O)[C@H](CO)NC(=O)[C@@H]2CSSC[C@@H](C(=O)O)NC(=O)[C@H](Cc3ccc(O)cc3)NC(=O)[C@H](CCC)NC(=O)[C@H](Cc3c[nH]c4ccccc34)NC(=O)[C@H](Cc3ccccc3)NC(=O)[C@H](CSSC[C@H](NC(=O)CN)C(=O)N2)NC(=O)[C@H](CC)NC(=O)[C@@H]2CCCN2C1=O` (H-GCCS[Nle]P[Abu]CFW[Nva]YC-OH; disulfide 2-8, 3-13), `CCCC[C@@H]1NC(=O)[C@H](Cc2c[nH]c3ccccc23)NC(=O)[C@H](Cc2ccccc2)NC(=O)[C@@H]2CSSC[C@H](NC(=O)CN)C(=O)N[C@@H](CSSC[C@@H](C(=O)O)NC(=O)[C@H](Cc3ccc(O)cc3)NC1=O)C(=O)N[C@@H](CO)C(=O)N[C@@H](Cc1cnc[nH]1)C(=O)N1CCC[C@H]1C(=O)N1CCC[C@H]1C(=O)N2` (H-GCCSHPPCFW[Nle]YC-OH; disulfide 2-8, 3-13) is lower in inhibition: 67.9% for the first, 44% for the second.

Going from `CCCC[C@@H]1NC(=O)[C@H](Cc2c[nH]c3ccccc23)NC(=O)[C@H]([C@H](C)CC)NC(=O)[C@@H]2CSSC[C@H](NC(=O)CN)C(=O)N[C@@H](CSSC[C@@H](C(=O)O)NC(=O)[C@H](Cc3ccc(O)cc3)NC1=O)C(=O)N[C@@H](CO)C(=O)N[C@@H](Cc1cnc[nH]1)C(=O)N1CCC[C@H]1C(=O)N1CCC[C@H]1C(=O)N2` to `CCCC[C@@H]1NC(=O)[C@H](CO)NC(=O)[C@@H]2CSSC[C@@H](C(=O)O)NC(=O)[C@H](Cc3ccc(O)cc3)NC(=O)[C@H](CCC)NC(=O)[C@H](Cc3c[nH]c4ccccc34)NC(=O)[C@H]([C@H](C)CC)NC(=O)[C@H](CSSC[C@H](NC(=O)CN)C(=O)N2)NC(=O)[C@@H]2CCCN2C(=O)[C@@H]2CCCN2C1=O`, the inhibition rises from 43.9% to 58.3%.

Compared with `CCCC[C@@H]1NC(=O)[C@H](CC)NC(=O)[C@H](Cc2ccccc2)NC(=O)[C@@H]2CSSC[C@H](NC(=O)CN)C(=O)N[C@@H](CSSC[C@@H](C(=O)O)NC(=O)[C@@H]3CCCN3C1=O)C(=O)N[C@@H](CO)C(=O)N[C@@H](CCCC)C(=O)N1CCC[C@H]1C(=O)N[C@@H](CC)C(=O)N2` (H-GCCS[Nle]P[Abu]CF[Abu][Nle]PC-OH; disulfide 2-8, 3-13), `CCCC[C@@H]1NC(=O)[C@H](CC)NC(=O)[C@H](Cc2ccccc2)NC(=O)[C@@H]2CSSC[C@H](NC(=O)CN)C(=O)N[C@@H](CSSC[C@@H](C(=O)O)NC(=O)[C@@H]3CCCN3C1=O)C(=O)N[C@@H](CO)C(=O)N[C@@H](CCCC)C(=O)N1CCC[C@H]1C(=O)N1CCC[C@H]1C(=O)N2` (H-GCCS[Nle]PPCF[Abu][Nle]PC-OH; disulfide 2-8, 3-13) is higher in inhibition: 36.6% for the first, 54.6% for the second.

Compared with `CCC[C@@H]1NC(=O)[C@H](CC)NC(=O)[C@H]([C@H](C)CC)NC(=O)[C@@H]2CSSC[C@H](NC(=O)CN)C(=O)N[C@@H](CSSC[C@@H](C(=O)O)NC(=O)[C@@H]3CCCN3C1=O)C(=O)N[C@@H](CO)C(=O)N[C@@H](Cc1cnc[nH]1)C(=O)N1CCC[C@H]1C(=O)N1CCC[C@H]1C(=O)N2`, `CCC[C@@H]1NC(=O)[C@H](Cc2c[nH]c3ccccc23)NC(=O)[C@H]([C@H](C)CC)NC(=O)[C@@H]2CSSC[C@H](NC(=O)CN)C(=O)N[C@@H](CSSC[C@@H](C(=O)O)NC(=O)[C@@H]3CCCN3C1=O)C(=O)N[C@@H](CO)C(=O)N[C@@H](Cc1cnc[nH]1)C(=O)N1CCC[C@H]1C(=O)N1CCC[C@H]1C(=O)N2` is lower in inhibition: 45.1% for the first, 44.8% for the second.

Compared with `CCC[C@@H]1NC(=O)[C@H](Cc2c[nH]c3ccccc23)NC(=O)[C@H]([C@H](C)CC)NC(=O)[C@@H]2CSSC[C@H](NC(=O)CN)C(=O)N[C@@H](CSSC[C@@H](C(=O)O)NC(=O)[C@@H]3CCCN3C1=O)C(=O)N[C@@H](CO)C(=O)N[C@@H](Cc1cnc[nH]1)C(=O)N1CCC[C@H]1C(=O)N[C@@H](CC)C(=O)N2`, `CCCC[C@@H]1NC(=O)[C@H](Cc2c[nH]c3ccccc23)NC(=O)[C@H]([C@H](C)CC)NC(=O)[C@@H]2CSSC[C@H](NC(=O)CN)C(=O)N[C@@H](CSSC[C@@H](C(=O)O)NC(=O)[C@H](Cc3ccc(O)cc3)NC1=O)C(=O)N[C@@H](CO)C(=O)N[C@@H](CCCC)C(=O)N1CCC[C@H]1C(=O)N1CCC[C@H]1C(=O)N2` is higher in inhibition: 38.7% for the first, 51.8% for the second.

Compared with `CCCC[C@@H]1NC(=O)[C@H](CC2C=Nc3ccccc32)NC(=O)[C@H](Cc2ccccc2)NC(=O)[C@@H]2CSSC[C@H](NC(=O)CN)C(=O)N[C@@H](CSSC[C@@H](C(=O)O)NC(=O)[C@@H]3CCCN3C1=O)C(=O)N[C@@H](CO)C(=O)N[C@@H](Cc1cnc[nH]1)C(=O)N1CCC[C@H]1C(=O)N[C@@H](CC)C(=O)N2` (stereo partly specified) (H-GCCSHP[Abu]CF[X1][Nle]PC-OH; disulfide 2-8, 3-13), `CCCC[C@@H]1NC(=O)[C@H](CO)NC(=O)[C@@H]2CSSC[C@@H](C(=O)O)NC(=O)[C@@H]3CCCN3C(=O)[C@H](CCC)NC(=O)[C@H](CC)NC(=O)[C@H](Cc3ccccc3)NC(=O)[C@H](CSSC[C@H](NC(=O)CN)C(=O)N2)NC(=O)[C@@H]2CCCN2C(=O)[C@@H]2CCCN2C1=O` (H-GCCS[Nle]PPCF[Abu][Nva]PC-OH; disulfide 2-8, 3-13) is higher in inhibition: 22.3% for the first, 35.7% for the second.
